Results published in ChEMBL document CHEMBL1133135, “Grignard-mediated synthesis and preliminary biological evaluation of novel 3-substituted farnesyl diphosphate analogues” (Bioorg Med Chem Lett, 2000).

Legend:
[1] = target: Protein farnesyltransferase (Homo sapiens) (UniProt P49354+P49356); assay: Relative Vmax for Farnesyltransferase at 10 uM; format: protein-complex assay
In short: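 Baculovirus-expressed, purified recombinant mammalian FTase in a continuous fluorometric assay with dansyl-GCVLS-OH peptide cosubstrate, testing each FPP analogue as alternative prenyl donor. Relative Vmax is the Vmax with analogue at 10 μM divided by the Vmax with FPP at 10 μM under the same conditions. Analogue concentrations were checked by phosphate analysis.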

[2] = system: CC(C)=CCC/C(C)=C/CC/C(C)=C/COP(=O)(O)OP(=O)(O)O
[3] = system: CC(C)=CCC/C(C)=C/CC/C(=C/COP(=O)(O)OP(=O)(O)O)C1CCCC1; assay: Km for mammalian protein Farnesyltransferase expressed in baculovirus

Compound | Krel [1] | Km [2] [µM] | Km [3] [µM]
C=CC/C(=C\COP(=O)(O)OP(=O)(O)O)CC/C=C(\C)CCC=C(C)C | 0.053 |  | 
Protein farnesyltransferase (Homo sapiens) (from UniProt P49354+P49356) |  | 0.107 | 0.102
CC(C)=CCC/C(C)=C/CC/C(=C/COP(=O)(O)OP(=O)(O)O)c1ccc(F)cc1 | 0.002 |  | 
CC(C)=CCC/C(C)=C/CC/C(=C/COP(=O)(O)OP(=O)(O)O)C1CCCC1 | 0.072 |  | 
C=C/C(=C\COP(=O)(O)OP(=O)(O)O)CC/C=C(\C)CCC=C(C)C | 0.521 |  | 

Second part, led by results:

Krel [1] | Compound | Km [2] [µM] | Km [3] [µM]
0 | C=C(C)/C(=C\COP(=O)(O)OP(=O)(O)O)CC/C=C(\C)CCC=C(C)C |  | 
0.042 | CC(C)=CCC/C(C)=C/CC/C(=C/COP(=O)(O)OP(=O)(O)O)CC(C)(C)C |  | 
0 | CCC(C)/C(=C\COP(=O)(O)OP(=O)(O)O)CC/C=C(\C)CCC=C(C)C (configuration not stated) |  | 
0.013 | CC(C)=CCC/C(C)=C/CC/C(=C/COP(=O)(O)OP(=O)(O)O)C(C)C |  | 
0 | CC(C)=CCC/C(C)=C/CC/C(=C/COP(=O)(O)OP(=O)(O)O)CC(C)C |  | 
0.078 | CCC/C(=C\COP(=O)(O)OP(=O)(O)O)CC/C=C(\C)CCC=C(C)C |  | 
